The results in this text go back to ChEMBL document CHEMBL1123616, “Thromboxane synthase inhibitors. Synthesis and pharmacological activity of (R)-, (S)-, and (+/-)-2,2-dimethyl-6-[2-(1H-imidazol-1-yl)-1-[[(4-methoxyphenyl)- methoxy]methyl]ethoxy]hexanoic acids” (J Med Chem, 1987).

Format in all cases: functional
Experiment [1] has as its system Cavia porcellus. Put plainly: Inhibition of Collagen-induced Thromboxane (TXB2) in guinea pig whole blood ex vivo by oral 30 mg/kg administration of test compound. In a few lines: (§1)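 Male Dunkin-Hartley guinea pigs (300-350 g), fasted overnight, dosed orally by gavage in 50% PEG 400/50% carboxymethylcellulose vehicle. Pentobarbitone anaesthesia 10 min before bleed at 1 h post-dose. Aortic blood was taken into citrate and stirred at 37 °C. Collagen (10 μg/mL) was added and incubated 5 min, then stopped with indomethacin. Plasma TxB2 was measured by RIA and normalized to 5.0×10^8 platelets/mL. Groups of ≥4 animals.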

Experiment [2] has as its system Cavia porcellus. Kind of experiment: Inhibition of Collagen-induced Thromboxane (TXB2) in guinea pig whole blood ex vivo after 1 hr of 30 mg/kg oral administration of compound. A digest of the protocol:
as §1

Experiment [3] has as its system Cavia porcellus. Put plainly: Inhibition of Collagen-induced serum Thromboxane (TXB2) in guinea pig whole blood ex vivo after 30 mg/kg oral administration of compound. In a few lines:
as §1

The target of experiment [4] is T1, Thromboxane-A synthase (Homo sapiens, UniProt P24557).
T1 sequence (P24557 whole entry): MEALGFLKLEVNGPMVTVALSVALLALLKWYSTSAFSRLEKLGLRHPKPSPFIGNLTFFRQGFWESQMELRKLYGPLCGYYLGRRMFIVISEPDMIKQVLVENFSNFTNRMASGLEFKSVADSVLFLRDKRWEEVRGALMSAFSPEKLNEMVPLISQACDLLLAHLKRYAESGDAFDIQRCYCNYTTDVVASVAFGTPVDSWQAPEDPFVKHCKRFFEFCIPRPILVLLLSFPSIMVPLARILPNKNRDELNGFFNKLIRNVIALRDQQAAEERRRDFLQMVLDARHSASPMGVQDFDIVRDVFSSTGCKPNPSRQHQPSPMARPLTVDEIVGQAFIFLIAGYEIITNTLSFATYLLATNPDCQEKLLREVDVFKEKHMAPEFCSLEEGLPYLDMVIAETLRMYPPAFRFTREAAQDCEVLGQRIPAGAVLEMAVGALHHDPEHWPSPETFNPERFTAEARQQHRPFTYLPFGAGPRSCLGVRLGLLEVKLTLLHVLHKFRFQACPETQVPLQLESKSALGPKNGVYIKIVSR
Put plainly: Inhibition of Thromboxane B2 formation in collagen-stimulated human platelets in platelet rich plasma.

Experiment [5] deals with Cavia porcellus. Put plainly: Inhibition of Collagen-induced serum Thromboxane (TXB2) generation in guinea pig whole blood ex vivo after 10 mg/kg oral administration of compound. A digest of the protocol: as §1
Experiment [6] relates to Cavia porcellus. Put plainly: Dose-related effect was determined 1 hr after oral administration in guinea pig and expressed as ED50 value. A digest of the protocol: as §1
Experiment [7] relates to Cavia porcellus. Put plainly: Inhibition of Collagen-induced Thromboxane (TXB2) generation in guinea pig whole blood ex vivo by oral 10 mg/kg administration of test compound. A digest of the protocol: as §1
For experiment [8], the system named is Cavia porcellus. Put plainly: Inhibition of Collagen-induced Thromboxane (TXB2) in guinea pig whole blood ex vivo after 1 hr of 30 mg/kg oral administration of compound. In a few lines: as §1
For experiment [9], the system named is Cavia porcellus. Put plainly: Inhibition of Collagen-induced serum Thromboxane (TXB2) in guinea pig whole blood ex vivo after 10 mg/kg oral administration of compound. In a few lines: as §1
The test system of experiment [10] is Cavia porcellus. Put plainly: Inhibition of Collagen-induced Thromboxane (TXB2) in guinea pig whole blood ex vivo after 1 hr of 10 mg/kg oral administration of compound. A digest of the protocol:
as §1

A value given as a limit tells only on which side of the number the result lay.

As usually defined, the ED50 is the dose that gives a 50% effect, or the effect in half of the subjects. Low values mean an effect at a small dose, high ones a need for a large dose. A word on the inhibition in vivo: it is the relative decrease from the control value, in per cent. Usually IC50 stands for the concentration needed to halve the response being measured. On to `COc1ccc(COCC(Cn2ccnc2)OCCCCCC(=O)O)cc1` (stereo unspecified), for which, in experiment [1], the “Thromboxane B2 (TxB2)” value amounted to 130 pg 0.1ml-1 500x10^3. Further, the median effective dose (ED50) in experiment [2] was 10.5 mg/kg. In experiment [3], the inhibition in vivo at 30 mg/kg was determined as 82%. For the same compound, half-maximal inhibition in experiment [4] (IC50) was put at 560 nM.

`COc1ccc(COCC(Cn2ccnc2)OCCCCC(C)(C)C(=O)O)cc1` (racemic): the “Thromboxane B2 (TxB2)” value in [1] amounted to 153 pg 0.1ml-1 500x10^3. The same compound displayed a median effective dose (ED50) in experiment [2] of 3.4 mg/kg. The inhibition in vivo at 30 mg/kg in experiment [3] is 87%. It took 120 nM to reach half-maximal inhibition in [4] (IC50).

Take `COc1ccc(COC[C@H](Cn2ccnc2)OCCCCC(C)(C)C(=O)O)cc1`: the inhibition in vivo at 10 mg/kg in experiment [5] turned out to be 95%. For the same compound, the 50% effective dose (ED50) in experiment [6] was found to be 1.4 mg/kg. In addition, the “Thromboxane B2 (TxB2)” value in [7] is on record as 61.9 pg 0.1ml-1 500x10^3. Further, the IC50 in [4] was 36 nM.

Take `COc1ccc(COCC(Cn2ccnc2)OCCC/C=C/C(=O)O)cc1` (stereo unspecified): the “Thromboxane B2 (TxB2)” value in [1] amounted to 1302 pg 0.1ml-1 500x10^3. The inhibition in vivo at 30 mg/kg in [3] came to 4%. For the same compound, the concentration for half-maximal inhibition (IC50) in experiment [4] was 8330 nM.

Take `CCOC(=O)/C=C/CCCOC(COCc1ccc(OC)cc1)Cn1ccnc1` (stereo unspecified): it took 10000 nM to reach half-maximal inhibition in experiment [4] (IC50).

Regarding `CCOC(=O)CCCCCCOC(COCc1ccc(OC)cc1)Cn1ccnc1` (stereo unspecified), the “Thromboxane B2 (TxB2)” value in experiment [1] came to 2720 pg 0.1ml-1 500x10^3. For the same compound, the inhibition in vivo at 30 mg/kg in [3] amounted to 33%. Besides, 4000 nM corresponded to half-maximal inhibition in experiment [4] (IC50).

Take `COc1ccc(COC[C@@H](Cn2ccnc2)OCCCCC(C)(C)C(=O)O)cc1`: the “Thromboxane B2 (TxB2)” value in experiment [1] worked out at 572 pg 0.1ml-1 500x10^3. In [2], it took a dose of 12 mg/kg to reach the 50% effect level (ED50). The inhibition in vivo at 30 mg/kg in experiment [3] turned out to be 71%. In [4], this compound returned a 50% inhibitory concentration (IC50) of 420 nM.

In the case of `COc1ccc(COCC(Cn2ccnc2)OCCCCCCC(=O)O)cc1` (stereo unspecified), in experiment [1], the “Thromboxane B2 (TxB2)” value is 923 pg 0.1ml-1 500x10^3. Further, the inhibition in vivo at 30 mg/kg in experiment [3] was 25%. This compound registered a half-maximal inhibitory concentration (IC50) in experiment [4] of 1890 nM.

Regarding `CCOC(=O)CCCCCCC(COCc1ccc(OC)cc1)Cn1ccnc1` (stereo unspecified), the “Thromboxane B2 (TxB2)” value in experiment [1] is recorded as 683 pg 0.1ml-1 500x10^3. In [3], the inhibition in vivo at 30 mg/kg amounted to 53%. Further, in experiment [4], the midpoint of inhibition, the IC50, lay at 1000 nM.

Turning to `CCOC(=O)C(C)(C)CCCCOC(COCc1ccc(OC)cc1)Cn1ccnc1` (stereo unspecified), the “Thromboxane B2 (TxB2)” value in experiment [1] was 55 pg 0.1ml-1 500x10^3. Besides, the 50% effect level in [2] (ED50) was put at a dose of 6.7 mg/kg. In addition, the inhibition in vivo at 30 mg/kg in experiment [3] was 97%. The same compound returned a half-inhibitory concentration (IC50) in experiment [4] of 17600 nM.

For the compound `CCOC(=O)CCCCCOC(COCc1ccc(OC)cc1)Cn1ccnc1` (stereo unspecified), the “Thromboxane B2 (TxB2)” value in experiment [1] is on record as 750 pg 0.1ml-1 500x10^3. Besides, the 50% effect level in experiment [8] (ED50) was put at a dose of 13.5 mg/kg. In experiment [3], the inhibition in vivo at 30 mg/kg amounted to 63%. Moreover, in [4], the 50% inhibitory concentration (IC50) turned out to be 120 nM.

With `COc1ccc(COCC(Cn2ccnc2)OCCCCCCC(C)(C)C(=O)O)cc1` (stereo unspecified), the half-inhibitory concentration (IC50) in experiment [4] was more than 20000 nM.

As for `COc1ccc(COCC(Cn2ccnc2)OCCCCC(=O)O)cc1` (stereo unspecified), in [1], the “Thromboxane B2 (TxB2)” value came to 1047 pg 0.1ml-1 500x10^3. Besides, the inhibition in vivo at 30 mg/kg in [3] was found to be 43%. This compound also showed a 50% inhibitory concentration (IC50) in [4] of 730 nM.

Turning to `CCOC(=O)CCC/C=C/CC(COCc1ccc(OC)cc1)Cn1ccnc1` (stereo unspecified), the “Thromboxane B2 (TxB2)” value in experiment [1] worked out at 1265 pg 0.1ml-1 500x10^3. Besides, in experiment [3], the inhibition in vivo at 30 mg/kg is 23%. Half-maximal inhibition in experiment [4] (IC50) required 390 nM.

Consider `COc1ccc(COCC(CCCCCCC(=O)O)Cn2ccnc2)cc1` (stereo unspecified), for which, in experiment [1], the “Thromboxane B2 (TxB2)” value was 1620 pg 0.1ml-1 500x10^3. Besides, the inhibition in vivo at 30 mg/kg in experiment [3] is -18%. In addition, in experiment [4], the half-inhibitory concentration (IC50) is 1430 nM.

As for `O=C(O)c1ccc(OCCn2ccnc2)cc1` [DAZOXIBEN], in [1], the “Thromboxane B2 (TxB2)” value was determined as 674 pg 0.1ml-1 500x10^3. Also, the 50% effect level in experiment [2] (ED50) was put at a dose of 9.3 mg/kg. Besides, the inhibition in vivo at 30 mg/kg in experiment [3] amounted to 54%.

For the compound `COc1ccc2c(c1)c(CC(=O)O)c(C)n2C(=O)c1ccc(Cl)cc1` [INDOMETHACIN], the inhibition in vivo at 10 mg/kg in experiment [9] is 99%. The “Thromboxane B2 (TxB2)” value in experiment [7] is 27 pg 0.1ml-1 500x10^3. Besides, the ED50 at 10 mg/kg in experiment [10] is less than 10 mg/kg.

For the compound `CCOC(=O)CCCCOC(COCc1ccc(OC)cc1)Cn1ccnc1` (stereo unspecified), in experiment [1], the “Thromboxane B2 (TxB2)” value was 2018 pg 0.1ml-1 500x10^3. The inhibition in vivo at 30 mg/kg in experiment [3] was -11%. The concentration for half-maximal inhibition (IC50) in [4] turned out to be 750 nM.
